Assay outcomes (PubChem BioAssay)
Compounds with a hit are over-represented: about 3.5% of the library has one in this group of screens.
Cneo AK release: causes C. neoformans cell lysis; lysis activity, % at 15 µM; AID 651654; adenylate kinase release luminescence, 4 h; normalised: neutral wells 0, clomiphene wells 100; 360,000 compounds, 0.2% hits;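 active means mean lysis activity across replicates of at least 80%, whatever share of replicates individually reach that level; inactive means mean lysis activity below 80%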
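Assay system: log-phase C. neoformans yeast / Quantity: yeast cell density of 5 × 10^6 cells/mL / Medium: fresh YPD growth medium / Compound: single dose / Timing: static 4 h at 37 °C with compound, 1 h detection / Measured by: adenylate kinase release luminescence / Read-out: lysis from increased AK signal / Benchmarks: Clomiphene as positive lysis control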
HIV Env fusion: inhibitors of HIV Env-mediated cell fusion | HeLa-JRFL Env/CEM21 cell fusion, luciferase | 360,000 compounds, 1.1% hits | inhibition, % at 12.3 µM;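 active means mean replicate inhibition score of at least 50 and every replicate individually at or above 50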;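 further: 0% = plate neutral controls and 100% = maraviroc near 300 nM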
MITF act: activators of MITF-driven TRPM1 promoter activity in SK-MEL-5 cells; 300,000 compounds, 0.75% hits; activation, % at 12.5 µM; SK-MEL-5 TRPM1-promoter luciferase, 24 h; % of positive control, neutral wells = 0;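 active means mean activation of at least 80% with every replicate also reaching 80%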;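 further: 0% = neutral control wells and 100% = parthenolide positive control wells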
esBAF inh: SWI/SNF esBAF complex inhibition; mouse ES cells, Bmi1-luciferase knock-in reporter, 24 h; 100% = twice the neutral-well signal; reporter increase, % at 12.5 µM; 350,000 compounds, 2% hits; in the data active means activation above about 40%;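 further: 0% = median of the plate's neutral control wells and 100% = double that signal; a rise in the Bmi1 reporter signal indicates esBAF inhibition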
Wnt bcat act: Wnt/beta-catenin pathway activation | Wnt/beta-catenin reporter cell assay, activator, plate reader | activation, % at 9.35 µM | 300,000 compounds, 1.2% hits | AID 743398; in the data active means activation above about 30%, passing the limit was not always enough;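 further: 0% = neutral control wells and 100% = positive control wells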
ERAP1 HTS inh: blocks human ERAP1 aminopeptidase activity; Q9NZ08; recombinant ERAP1, Leu-AMC fluorescence, 60 min; inhibition, % at 10.7 µM; 340,000 compounds, 0.15% hits; AID 652197;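 active means mean replicate inhibition of at least 30%, or all replicates individually reaching that 30% level; inactive means mean below 30% and not every replicate reaching it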;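 further: 0% = neutral control wells and 100% = L-leucinethiol positive control wells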
Target sequence (Q9NZ08 whole entry, looked up): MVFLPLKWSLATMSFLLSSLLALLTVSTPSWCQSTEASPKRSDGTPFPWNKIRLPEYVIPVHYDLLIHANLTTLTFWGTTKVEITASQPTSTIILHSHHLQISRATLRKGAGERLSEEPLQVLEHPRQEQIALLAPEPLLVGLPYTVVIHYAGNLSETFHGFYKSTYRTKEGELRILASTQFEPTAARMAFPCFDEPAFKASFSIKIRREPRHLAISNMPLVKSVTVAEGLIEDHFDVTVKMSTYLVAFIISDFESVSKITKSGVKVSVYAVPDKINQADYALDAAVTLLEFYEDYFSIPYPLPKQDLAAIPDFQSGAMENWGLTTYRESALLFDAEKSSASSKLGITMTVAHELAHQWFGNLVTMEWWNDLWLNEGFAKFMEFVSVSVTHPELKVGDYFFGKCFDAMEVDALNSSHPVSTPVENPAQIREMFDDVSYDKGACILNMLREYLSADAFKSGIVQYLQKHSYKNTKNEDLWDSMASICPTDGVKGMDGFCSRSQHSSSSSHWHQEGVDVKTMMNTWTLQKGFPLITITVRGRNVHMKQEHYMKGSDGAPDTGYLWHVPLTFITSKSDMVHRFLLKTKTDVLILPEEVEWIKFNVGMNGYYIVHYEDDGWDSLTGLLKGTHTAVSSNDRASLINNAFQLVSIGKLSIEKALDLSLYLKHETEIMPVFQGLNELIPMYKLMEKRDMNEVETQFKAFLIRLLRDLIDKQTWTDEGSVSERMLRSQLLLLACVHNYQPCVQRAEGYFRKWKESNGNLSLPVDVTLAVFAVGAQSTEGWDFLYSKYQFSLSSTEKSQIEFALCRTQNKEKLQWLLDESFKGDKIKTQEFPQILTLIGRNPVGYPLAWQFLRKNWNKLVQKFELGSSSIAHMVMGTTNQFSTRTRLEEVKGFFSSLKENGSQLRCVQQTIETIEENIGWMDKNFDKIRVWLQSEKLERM
* = called active by the depositor; ? = inconclusive; . = not tested or not shown; ! = a repeat was not active; [ ] = another dose, or the depositor's remark.

SMILES | Cneo AK release | HIV Env fusion | MITF act | esBAF inh | Wnt bcat act | ERAP1 HTS inh
Cc1ccc(S(=O)(=O)N(C)C[C@H]2OCc3ccccc3-c3c(n(C)c4ccccc34)C(=O)N([C@@H](C)CO)C[C@@H]2C)cc1 | -1 | . | . | 6 | . | -1
CC(=O)Nc1ccc(C(=O)N2CCCCC2c2cc(C(=O)Nc3cccc(C#N)c3)no2)cc1 (centres undefined) | 1 | -4 | . | -7 | 4 | 14
O=C(C[C@H]1C=C[C@H](NC(=O)c2cccc(F)c2)[C@H](CO)O1)NCCN1CCCC1 | -4 | 2[16.7 µM] | . | -1 | . | 1
Cc1cc(NC(=O)c2n[nH]c(=O)c3ccccc23)ccc1Br | . | -7 | . | . | 21 | -1
CCC(=O)Nc1ccc(NC(=O)c2cc3ccccc3o2)c(OC)c1 | 1 | -26 | . | 43* | -2 | 5
Cc1c(CC(=O)NC(C)C)c(=O)oc2cc3c(cc12)CCC(C)(C)O3 | -1 | -16 | 75 | 49* | 20 | 0
CC(C)CN(CC(C)C)C(=O)c1cc2c(=O)n3ccccc3nc2s1 | 3 | -5 | -1 | 1 | 0 | -27
CCOC(=O)c1sc(NC(=O)c2ccccc2)cc1C | -13 | -411 | . | 57* | . | .
OC1CCCN(c2c3c(nc4cc(-c5cccc(F)c5)nn24)CCCC3)C1 (centres undefined) | . | -10 | 87* | . | 14 | 0
COc1ccc(NC(=O)Nc2ccc3c(c2)C(=O)N([C@@H](C)CO)C[C@H](C)[C@H](CN(C)C(=O)c2ccccc2)OCCCC[C@H](C)O3)cc1 | 54 | 56*[16.7 µM] | . | -4 | . | -3
Cc1ccc(-c2nc(C#N)c(N3CCCCC3)o2)cc1 | 1 | 1 | 29 | 3 | -1 | 1
CN(C)C(=O)c1ccc(-c2ccc([C@H]3[C@@H](CO)N4CCCCN(C(=O)C5CCCC5)C[C@@H]34)cc2)cc1 | 1 | . | . | . | . | 1
CCOC(=O)c1sc(Nc2ccccc2Cl)nc1C | -3 | -60 | 49 | 65* | 39* | .
CCOC(=O)c1c(CSCc2ccccc2)oc2ccc(O)c(CN(C)C)c12 | 2 | 58* | -4 | . | -3 | 6
C[C@@H]1CN([C@@H](C)CO)C(=O)c2cccc(NC(=O)C3CC3)c2O[C@H]1CN(C)C(=O)Nc1ccc2c(c1)OCO2 | -1 | -14[16.7 µM] | . | -1 | . | -1
Nn1c(-c2cccs2)nc2sc3c(c2c1=O)CCCC3 | -7 | . | 26 | 28 | . | .
Cc1cccc(NC(=S)N2N=CCC2c2ccccc2)c1 (centres undefined) | 0 | -161 | 48 | 49* | 6 | -1
COc1cccc(CN2CCC3(CC2)CN(C(=O)C2CC2)[C@H](CO)c2[nH]c4cc(OC)ccc4c23)c1 | . | . | . | . | . | 1
Cc1noc(C)c1S(=O)(=O)Nc1ccc2c(c1)C(=O)N([C@H](C)CO)C[C@H](C)[C@@H](CN(C)S(=O)(=O)c1cn(C)cn1)O2 | . | . | . | . | . | -1
C[C@@H]1CCCCO[C@@H](CN(C)C(=O)Nc2ccc3c(c2)OCO3)[C@H](C)CN([C@@H](C)CO)C(=O)c2cc(NC(=O)Cc3ccccc3)ccc2O1 | -15 | 10[16.7 µM] | . | -1 | . | .
COc1ccc(NC(=O)C2(C)CCN2Cc2ccccc2OC(F)F)cc1OC (centres undefined) | 0 | 71* | . | 5 | -3 | 1
O=C(N/N=C/C(Cl)=C\c1ccccc1)c1ccco1 | 2 | -145 | . | . | 57* | -2
O=C(Nc1cccc(F)c1)N[C@@H]1CC[C@H](CCNS(=O)(=O)c2cccc(Cl)c2)O[C@@H]1CO | 0 | 80*[16.7 µM] | . | 6 | . | -2
Fc1cccc2sc(N3CCCC3)nc12 | . | -9 | 86* | . | 14 | -1
COc1ccccc1CNC(=O)C[C@H]1C[C@H]2c3cc(NC(=O)Nc4ccccc4F)ccc3O[C@H]2[C@H](CO)O1 | 4 | -13[16.7 µM] | . | -2 | . | 3
SMILES | Cneo AK release | HIV Env fusion | MITF act | esBAF inh | Wnt bcat act | ERAP1 HTS inh
COc1ccc(CNC(=O)C[C@H]2C[C@H]3c4cc(NC(=O)C5CCC5)ccc4O[C@H]3[C@@H](CO)O2)cc1 | 4 | 6[16.7 µM] | . | -5 | . | 4
C[C@@H]1CCCCO[C@H](CN(C)Cc2ccccc2)[C@H](C)CN([C@@H](C)CO)C(=O)c2cc(NS(=O)(=O)c3cccs3)ccc2O1 | 86* | 4[16.7 µM] | . | -7 | . | -24
Cc1cc(C(=O)NCc2cc(C)n(C)n2)sc1-c1ccccc1 | 6 | 56* | 7 | 18 | . | .
Cc1noc(C)c1NC(=O)N(C)C[C@H]1Oc2ccc(NC(=O)Nc3ccccc3)cc2C(=O)N([C@@H](C)CO)C[C@@H]1C | -4 | 19[16.7 µM] | . | 0 | . | 0
Cc1noc(C)c1S(=O)(=O)N(C)C[C@H]1OCCCC[C@@H](C)Oc2ccc(NC(=O)Nc3ccc(C(F)(F)F)cc3)cc2C(=O)N([C@@H](C)CO)C[C@H]1C | 0 | 44[16.7 µM] | . | -5 | . | -1
CCCc1cc(C(=O)Nc2cc(Cl)ccc2O)no1 | 19 | 2 | ? | 83* | 29 | 2
COCC#Cc1cnc2c(c1)C(=O)N([C@H](C)CO)C[C@@H](C)[C@H](CN(C)C(=O)c1ccc(F)cc1)O2 | 5 | 10[16.7 µM] | . | 3 | . | 1
CC(C)(C)c1nnc(NC(=O)c2ccc3c(c2)OCO3)s1 | -1 | -48 | 121* | . | ? | -2
Cc1ccc(CNC(=O)C2CC(c3cccc([N+](=O)[O-])c3)=NO2)o1 (centres undefined) | 0 | -60 | 56 | 45* | 26 | -3
COc1ccc(S(=O)(=O)N(C)C[C@@H]2OCCCC[C@H](C)Oc3ccc(NC(=O)Nc4ccc5c(c4)OCO5)cc3C(=O)N([C@H](C)CO)C[C@H]2C)cc1 | 0 | 18[16.7 µM] | . | 2 | . | -3
Cc1ccc(C(C(=O)NC2CCCC2)N(Cc2ccc(F)cc2)C(=O)c2snc(C(N)=O)c2N)o1 (centres undefined) | -2 | 65* | -8 | 3 | 1 | -4
O=C1C(C=NCCCN2CCOCC2)=C(O)c2ccccc21 | 0 | . | 2 | 10 | . | 1
O=C(CC(=O)NCCc1ccccc1)NCCc1ccccc1 | -2 | 19 | -2 | -2 | 0 | -2
Cc1nc(-c2ccc(NC(=O)Cc3ccccc3)cc2)cs1 | -2 | -27 | 65 | 49* | 4 | 1
CC(C)Oc1cccc(C(=O)NC2=NCCS2)c1 | -1 | -30 | 31 | . | -2 | -1
CC(=O)Oc1oc(-c2ccccc2)nc1C=Nc1ccc(N(C)C)cc1 | 1 | 0 | . | 2 | 6 | .
CCCNC(=O)N[C@@H]1CC[C@@H](CCNS(=O)(=O)c2cccc(F)c2)O[C@@H]1CO | 1 | -10[16.7 µM] | . | 1 | . | 0
CN1C(=O)c2oc3ccccc3c(=O)c2C1c1ccccn1 (centres undefined) | -7 | . | 8 | 8 | . | .
C[C@@H]1CN([C@@H](C)CO)C(=O)c2cc(NC(=O)C3CCCCC3)ccc2O[C@@H](C)CCCCO[C@H]1CN(C)Cc1ccc2c(c1)OCO2 | -3 | -23[16.7 µM] | . | -1 | . | -3
CC(C)c1ncc(C(O)c2ccccc2)n1C (centres undefined) | . | 3 | . | 4 | ? | 0
COCCn1c(SCC(=O)NCCc2ccccc2)nc2c([nH]c3ccccc32)c1=O | 1 | . | -5 | . | . | .
CCc1ccccc1NC(=O)c1cnc2n(c1=O)CCS2 | 6 | -4 | 30 | 9 | 2 | -2
Nc1ccccc1-c1nc2ccccc2[nH]c1=O | -4 | 13 | 61 | 53* | 9 | 0
